Source: ChEMBL document CHEMBL1141109, “Synthesis of an estrogen receptor beta-selective radioligand: 5-[18F]fluoro-(2R,3S)-2,3-bis(4-hydroxyphenyl)pentanenitrile and comparison of in vivo distribution with 16alpha-[18F]fluoro-17beta-estradiol” (J Med Chem, 2005)

Key:
[1] = Biodistribution of [18F]FEDPN in alpha estrogen receptor knock out mouse bone after 1 h; (n=3); assay type: ADME, organism-based, Bone element; settings: in vivo
Summary of the method: (§1)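 ERKO female mice (αERKO or βERKO), rested 48 h after shipping, placed on estrogen-free chow, and staged by daily vaginal smears. Injected in a nonestrous stage with 11 µCi [18F]FEDPN in 130 µL of 10% ethanol/saline. Killed at 30 min, 1 h or 2 h. Organs counted and reported as %ID/g ± SD, three animals per point.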

[2] = Biodistribution of [18F]FEDPN in beta estrogen receptor knock out mouse fat after 1 h; (n=3); assay type: ADME, organism-based, Adipose tissue; settings: in vivo
Summary of the method: (§2)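 αERKO and βERKO mice, staged by daily vaginal smears and kept on estrogen-free chow, were studied in a nonestrous stage. Each mouse received 11 μCi of tracer in 130 μL of 10% ethanol/saline. Mice were killed at 30 min, 1 h or 2 h (n = 3 each). Organs were removed, blotted, weighed and gamma-counted against an injectate standard. Uptake is given as %ID/g ± SD.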

[3] = Biodistribution of [18F]-FEDPN in rat muscle after 2 hr when given in tail vein; (n=5); assay type: ADME, organism-based, Muscle tissue; settings: in vivo, iv
Summary of the method: (§3)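 Immature female Sprague–Dawley rats (<25 days old) anesthetized with isoflurane/O2. Given 20 µCi tracer by tail vein in 150 µL of 20% ethanol/saline. […] Killed at 30 min, 1 h or 2 h. Blood and organs blotted, weighed and gamma-counted against a standard dilution of the injectate. Reported as %ID/g ± SD, n=5.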

[4] = Biodistribution of [18F]FEDPN in alpha estrogen receptor knock out mouse ovaries after 2 h; (n=3); assay type: ADME, organism-based, Female gonad; settings: in vivo; summary of the method: as §2
[5] = target: T1, Estrogen receptor (Mus musculus) (UniProt O08537+P19785); assay: Ratio of [18F]FEDPN uptake in uterus of ERbeta KO-mouse and ERalpha KO-mouse (nonestrus) after 1 hr
T1 sequence (O08537 whole entry, looked up): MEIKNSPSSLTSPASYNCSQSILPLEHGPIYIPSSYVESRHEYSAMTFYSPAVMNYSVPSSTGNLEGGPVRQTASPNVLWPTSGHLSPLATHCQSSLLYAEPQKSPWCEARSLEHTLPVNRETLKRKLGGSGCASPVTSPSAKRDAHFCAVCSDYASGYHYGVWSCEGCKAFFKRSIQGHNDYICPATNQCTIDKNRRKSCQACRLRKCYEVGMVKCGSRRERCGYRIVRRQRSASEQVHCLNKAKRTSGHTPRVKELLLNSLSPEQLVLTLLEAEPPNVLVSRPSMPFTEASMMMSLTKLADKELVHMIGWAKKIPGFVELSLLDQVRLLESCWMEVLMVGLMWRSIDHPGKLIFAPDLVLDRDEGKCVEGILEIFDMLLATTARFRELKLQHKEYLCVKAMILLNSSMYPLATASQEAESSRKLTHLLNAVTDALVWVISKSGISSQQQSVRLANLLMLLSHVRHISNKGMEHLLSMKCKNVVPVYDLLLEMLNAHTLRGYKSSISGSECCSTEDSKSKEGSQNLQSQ
T1 sequence (P19785 whole entry, looked up): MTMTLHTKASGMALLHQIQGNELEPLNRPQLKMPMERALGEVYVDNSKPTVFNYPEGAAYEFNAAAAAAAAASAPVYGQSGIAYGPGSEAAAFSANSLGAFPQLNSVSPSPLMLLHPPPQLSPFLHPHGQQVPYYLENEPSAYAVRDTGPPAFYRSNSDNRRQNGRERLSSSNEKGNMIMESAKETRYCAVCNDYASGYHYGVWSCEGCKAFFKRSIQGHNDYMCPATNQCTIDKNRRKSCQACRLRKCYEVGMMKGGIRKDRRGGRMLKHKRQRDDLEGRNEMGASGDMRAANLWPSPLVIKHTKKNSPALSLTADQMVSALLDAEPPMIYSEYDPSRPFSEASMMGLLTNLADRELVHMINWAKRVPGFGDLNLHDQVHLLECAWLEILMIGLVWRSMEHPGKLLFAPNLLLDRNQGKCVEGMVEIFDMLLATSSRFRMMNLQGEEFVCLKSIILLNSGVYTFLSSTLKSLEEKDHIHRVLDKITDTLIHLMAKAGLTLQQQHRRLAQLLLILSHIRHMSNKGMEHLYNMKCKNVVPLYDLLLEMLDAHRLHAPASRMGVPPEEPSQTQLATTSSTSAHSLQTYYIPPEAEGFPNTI

[6] = Biodistribution of [18F]FEDPN in alpha estrogen receptor knock out mouse thymus after 30 min; (n=3); assay type: ADME, organism-based; settings: in vivo, 0.5 h; summary of the method: as §2
[7] = Biodistribution of [18F]FEDPN in rat muscle after 1 h when given in tail vein; (n=5); assay type: ADME, organism-based, Muscle tissue; settings: in vivo, iv
Summary of the method: (§4)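 Immature female Sprague–Dawley rats (<25 days old) under isoflurane/O2 got 20 µCi tracer in 150 µL 20% ethanol/saline by tail vein. […] Rats were killed at 30 min, 1 h or 2 h. Organs were blotted, weighed and gamma-counted against an injectate standard. Data are %ID/g ± SD, five rats per point.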

[8] = Biodistribution of [18F]-FEDPN in rat heart after 1 hr when given in tail vein; (n=5); assay type: ADME, organism-based; settings: in vivo, iv; summary of the method: as §3
[9] = Biodistribution of [18F]FEDPN in beta estrogen receptor knock out mouse kidney after 2 h; (n=3); assay type: ADME, organism-based; settings: in vivo; summary of the method: as §2
[10] = Biodistribution of [18F]FEDPN in beta estrogen receptor knock out mouse thymus after 2 h; (n=3); assay type: ADME, organism-based; settings: in vivo; summary of the method: as §2
[11] = Biodistribution of [18F]FEDPN in alpha estrogen receptor knock out mouse lung after 30 min; (n=3); assay type: ADME, organism-based; settings: in vivo, 0.5 h; summary of the method: as §2
[12] = Biodistribution of [18F]FEDPN in beta estrogen receptor knock out mouse ovaries after 30 min; (n=3); assay type: ADME, organism-based, Female gonad; settings: in vivo, 0.5 h; summary of the method: as §2
[13] = Biodistribution of [18F]FEDPN in alpha estrogen receptor knock out mouse kidney after 2 h; (n=3); assay type: ADME, organism-based; settings: in vivo; summary of the method: as §1
[14] = Biodistribution of [18F]FEDPN in beta estrogen receptor knock out mouse muscle after 30 min; (n=3); assay type: ADME, organism-based, Muscle tissue; settings: in vivo, 0.5 h; summary of the method: as §2
[15] = Biodistribution of [18F]FEDPN in rat fat after 1 h block when given in tail vein; (n=5); assay type: ADME, organism-based, Adipose tissue; settings: in vivo, iv; summary of the method: as §4
[16] = Biodistribution of [18F]FEDPN in beta estrogen receptor knock out mouse fat after 30 min; (n=3); assay type: ADME, organism-based, Adipose tissue; settings: in vivo, 0.5 h; summary of the method: as §2
[17] = Biodistribution of [18F]FEDPN in rat ovaries after 1 h block when given in tail vein; (n=5); assay type: ADME, organism-based, Female gonad; settings: in vivo, iv; summary of the method: as §4
[18] = target: T1, Estrogen receptor (Mus musculus); assay: Ratio of [18F]FEDPN uptake in ovaries of ERbeta KO-mouse and ERalpha KO-mouse (nonestrus) after 1 hr
[19] = Biodistribution of [18F]FES in alpha estrogen receptor knock out mouse brain after 30 min; (n=3); assay type: ADME, organism-based; settings: in vivo, 0.5 h
Summary of the method: (§5)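 Female αERKO mice rested 48 h after shipping and fed estrogen-free chow. Estrous stage was checked by daily vaginal smears, and mice were used in diestrus. Each received 13 µCi [18F]FES in 100 µL 10% ethanol/saline. Animals were sacrificed at 30 min, 1 h or 2 h (n = 3 each). Tissue uptake is reported as %ID/g ± SD.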

[20] = Biodistribution of [18F]FES in beta estrogen receptor knock out mouse spleen after 30 min; (n=3); assay type: ADME, organism-based; settings: in vivo, 0.5 h
[21] = Biodistribution of [18F]FES in beta estrogen receptor knock out mouse ovaries after 2 h; (n=3); assay type: ADME, organism-based, Female gonad; settings: in vivo
[22] = Biodistribution of [18F]FES in beta estrogen receptor knock out mouse fat after 30 min; (n=3); assay type: ADME, organism-based, Adipose tissue; settings: in vivo, 0.5 h
[23] = Biodistribution of [18F]FES in alpha estrogen receptor knock out mouse liver after 2 h; (n=3); assay type: ADME, organism-based; settings: in vivo
Summary of the method: (§6)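 Female αERKO mice were rested 48 h after shipping and fed estrogen-free chow. They were staged by daily vaginal smears and studied in diestrus. Each received 13 µCi [18F]FES in 100 µL 10% ethanol/saline and was sacrificed at 30 min, 1 h or 2 h (n = 3 per time). Tissue uptake is given as %ID/g ± SD.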

[24] = Biodistribution of [18F]FES in beta estrogen receptor knock out mouse brain after 2 h; (n=3); assay type: ADME, organism-based; settings: in vivo
[25] = Biodistribution of [18F]-FES in beta estrogen receptor knock out mouse lung after 2 h; (n=3); assay type: ADME, organism-based; settings: in vivo
Summary of the method: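 Female βERKO mice in estrus were used because repeated swabbing had induced pseudopregnancy. They were fed estrogen-free chow. Each received 13 µCi [18F]FES in 100 µL 10% ethanol/saline and was sacrificed at 30 min, 1 h or 2 h (n = 3 each). Tissue uptake is given as %ID/g ± SD.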

[26] = Biodistribution of [18F]FES in beta estrogen receptor knock out mouse thymus after 2 h; (n=3); assay type: ADME, organism-based; settings: in vivo
[27] = Biodistribution of [18F]FES in beta estrogen receptor knock out mouse lung after 30 min; (n=3); assay type: ADME, organism-based; settings: in vivo, 0.5 h
[28] = Biodistribution of [18F]FES in alpha estrogen receptor knock out mouse uterus after 2 h; (n=3); assay type: ADME, organism-based; settings: in vivo
[29] = Biodistribution of [18F]FES in beta estrogen receptor knock out mouse liver after 1 h; (n=3); assay type: ADME, organism-based; settings: in vivo
[30] = Biodistribution of [18F]FES in beta estrogen receptor knock out mouse liver after 30 min(n=2); mice in nonestrus stage; assay type: ADME, organism-based; settings: in vivo, 0.5 h
[31] = Biodistribution of [18F]FES in alpha estrogen receptor knock out mouse muscle after 2 h; (n=3); assay type: ADME, organism-based, Muscle tissue; settings: in vivo; summary of the method: as §6
[32] = Biodistribution of [18F]FES in beta estrogen receptor knock out mouse brain after 30 min(n=2); mice in nonestrus stage; assay type: ADME, organism-based; settings: in vivo, 0.5 h
[33] = Biodistribution of [18F]FES in alpha estrogen receptor knock out mouse heart after 1 h; (n=3); assay type: ADME, organism-based; settings: in vivo; summary of the method: as §5
[34] = Biodistribution of [18F]FES in alpha estrogen receptor knock out mouse ovaries after 1 h; (n=3); assay type: ADME, organism-based, Female gonad; settings: in vivo; summary of the method: as §6

N#C[C@H](c1ccc(O)cc1)[C@@H](CCF)c1ccc(O)cc1
Biodistribution [1]: 4.13 %ID/g
Biodistribution [2]: 0.33 %ID/g
Biodistribution [3]: 0.09 %ID/g
Biodistribution [4]: 0.28 %ID/g
Ratio [5]: 1.46
Biodistribution [6]: 1.27 %ID/g
Biodistribution [7]: 0.22 %ID/g
Biodistribution [8]: 0.29 %ID/g
Biodistribution [9]: 1.39 %ID/g
Biodistribution [10]: 0.11 %ID/g
Biodistribution [11]: 4.32 %ID/g
Biodistribution [12]: 1.4 %ID/g
Biodistribution [13]: 1.94 %ID/g
Biodistribution [14]: 1.45 %ID/g
Biodistribution [15]: 0.21 %ID/g
Biodistribution [16]: 0.89 %ID/g
Biodistribution [17]: 0.26 %ID/g
Ratio [18]: 0.79

C[C@]12CC[C@@H]3c4ccc(O)cc4CC[C@H]3[C@@H]1C[C@@H](F)[C@@H]2O [FLUOROESTRADIOL]
Biodistribution [19]: 0.41 %ID/g
Biodistribution [20]: 1.4 %ID/g
Biodistribution [21]: 3.4 %ID/g
Biodistribution [22]: 2.01 %ID/g
Biodistribution [23]: 3.67 %ID/g
Biodistribution [24]: 0.14 %ID/g
Biodistribution [25]: 0.54 %ID/g
Biodistribution [26]: 0.38 %ID/g
Biodistribution [27]: 3.74 %ID/g
Biodistribution [28]: 0.36 %ID/g
Biodistribution [29]: 5.85 %ID/g
Biodistribution [30]: 7.91 %ID/g
Biodistribution [31]: 0.11 %ID/g
Biodistribution [32]: 0.81 %ID/g
Biodistribution [33]: 0.15 %ID/g
Biodistribution [34]: 0.49 %ID/g
